The results in this text go back to ChEMBL document CHEMBL4613272, “Anti-HIV-Active Nucleoside Triphosphate Prodrugs” (J Med Chem, 2020).

Series [1] in a line: Half life in pH 7.3 phosphate buffered saline in presence of pig liver esterase by HPLC analysis. The series is classed as ADME, Sus scrofa. The essentials: (§1)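 Prodrug diluted from 50 mM DMSO stock through a 6.0 mM intermediate into DMSO/50 mM PBS pH 7.3. Started with pig liver esterase (3 mg/mL solution in PBS) and shaken at 37 °C, 800 rpm. Aliquots quenched in MeOH at intervals, filtered, stored in liquid nitrogen and analysed by RP18 HPLC.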

Series [2] concerns Human immunodeficiency virus 2. Kind of series: Antiviral activity against HIV2 ROD infected in thymidine kinase-deficient human CEM cells assessed as inhibition of virus-induced giant cell formation measured after 4 to 5 days by microscopic analysis. Particulars: Human immunodeficiency virus 2, ISOLATE ROD, CCRF-CEM.
Series [3] is described as follows: Selectivity index, ratio of CC50 for human CEM cells to EC50 for HIV1 HE infected in human CEM/0 cells. The settings on record: CEM cells (CC50) and HIV1 HE infected CEM/0 cells (EC50).
A short description of series [4]: Cytotoxicity against human CEM cells assessed as reduction in cell proliferation. Particulars: CEM cells (CCRF-CEM). It counts as cell-based. The essentials: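 CC50 is the compound concentration inhibiting CEM CD4+ T-cell proliferation by 50%. Mean ± SD of n=2-3 independent experiments.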
A short description of series [5]: Half life in human CEM/0 cell extracts by HPLC analysis. The series is classed as ADME, CCRF-CEM. In a few lines:
(§2)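 Cell extract prepared from CEM cells grown in RPMI-1640-based medium to ~3·10^6 cells/mL. Cells washed twice in cold PBS, resuspended at 10^8 cells/mL, sonicated, cleared at 10,000 rpm and stored at -80 °C. Prodrug at 6.0 mM hydrolysis solution in DMSO-d6 mixed with water and extract at 37 °C over time. Samples iced, sonicated and centrifuged; supernatant analysed by RP18 HPLC. t1/2 calculated as for chemical hydrolysis.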

In series [6] the test system is Human immunodeficiency virus 1. Kind of series: Antiviral activity against HIV1 HE infected in human CEM/0 cells assessed as inhibition of virus-induced giant cell formation measured after 4 to 5 days by microscopic analysis. Particulars: Human immunodeficiency virus 1, HE, CCRF-CEM.
Series [7] has as its system Human immunodeficiency virus 2. Kind of series: Antiviral activity against HIV2 ROD infected in human CEM/0 cells assessed as inhibition of virus-induced giant cell formation measured after 4 to 5 days by microscopic analysis. Particulars: Human immunodeficiency virus 2, ISOLATE ROD, CCRF-CEM.
Series [8] is described as follows: Prodrug conversion in pH 7.3 phosphate buffered saline assessed as pig liver esterase-mediated d4TTP formation by HPLC analysis. It counts as ADME, Sus scrofa. Particulars: in vitro. In a few lines: as §1
A short description of series [9]: Half life in pH 7.3 phosphate buffered saline by HPLC analysis. The series is classed as physicochemical. In a few lines: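 Prodrug from 50 mM DMSO-d6 stock diluted to 1.9 mM with water/DMSO-d6. Reaction started by adding phosphate buffer (50 mM stock, pH 7.3). Products followed by analytical RP18 HPLC with TBAA or TEAA buffer/acetonitrile gradient.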
The nature of series [10]: Cytotoxicity against mouse eEND.2 cells assessed as reduction in cell viability by WST-1 assay. Particulars: read-out: LD50 (the source's name). The series is classed as cell-based.
The nature of series [11]: Prodrug conversion in human CEM/0 cell extracts assessed as gamma-(C6-ACB)-d4TTP formation by HPLC analysis. Particulars: ccrf-cem. The series is classed as ADME. In a few lines:
as §2

The nature of series [12]: Prodrug conversion in human CEM/0 cell extracts assessed as d4TDP formation by HPLC analysis. It counts as ADME. Particulars: ccrf-cem. In a few lines: as §2
Series [13] is described as follows: Prodrug conversion in human CEM/0 cell extracts assessed as d4TTP formation by HPLC analysis. The settings on record: ccrf-cem. It counts as ADME. The essentials: as §2
Series [14] can be described thus: Prodrug conversion in pH 7.3 phosphate buffered saline assessed as pig liver esterase-mediated gamma-(C16-ACB)-d4TTP formation by HPLC analysis. It counts as ADME, Sus scrofa. The settings on record: in vitro. In a few lines:
as §1

Series [15] can be described thus: Prodrug conversion in human CEM/0 cell extracts assessed as d4TMP formation by HPLC analysis. It counts as ADME. The settings on record: ccrf-cem. The essentials:
as §2

Series [16] can be described thus: Prodrug conversion in human CEM/0 cell extracts assessed as gamma-(C16-ACB)-d4TTP formation by HPLC analysis. It counts as ADME. The settings on record: ccrf-cem. The essentials:
as §2

A short description of series [17]: Prodrug conversion in pH 7.3 phosphate buffered saline assessed as pig liver esterase-mediated d4TMP formation by HPLC analysis. The series is classed as ADME, Sus scrofa. The settings on record: in vitro. In a few lines: as §1

As usually defined, the half-life is how long it takes for the measured level to halve. By EC50 is commonly meant the concentration giving half of the maximal effect. `CCCCCCCCCCCCOC(=O)Oc1ccc(COP(=O)(OCc2ccc(OC(=O)OCC)cc2)OP(=O)(O)OP(=O)(O)OC[C@@H]2C=C[C@H](n3cc(C)c(=O)[nH]c3=O)O2)cc1.N.N` (stereo partly drawn): the half-life in series [1] was 0.51 h; in series [5] it was 0.94 h; in [9], 84 h. Moreover, the EC50 was 1.75 µM in series [2], 0.57 µM in series [6] and 0.24 µM in [7]. In series [3], the selectivity ratio worked out at 112. For the same compound, the CC50 in [4] came out at 64 µM. Besides, the Drug metabolism result in series [8] is reported as “Metabolite_Detected”.

With `OCc1ccc(O)cc1` [PARAHYDROXYBENZYL ALCOHOL], in series [10], the CC50 was 50000 µM.

With `CCCCCCCCCCCCCCCCOC(=O)Oc1ccc(COP(=O)(OCc2ccc(OC(=O)CCCC)cc2)OP(=O)(O)OP(=O)(O)OC[C@@H]2C=C[C@H](n3cc(C)c(=O)[nH]c3=O)O2)cc1.N.N` (stereo partly drawn), the half-life in series [1] is 1.6 h; in series [5] it was 3.7 h; in series [9], 74 h. Also, the EC50 in [2] was 0.12 µM. In [3], the selectivity ratio was found to be 656. Also, the CC50 in [4] stood at 21 µM. Moreover, the Drug metabolism entry in [8] was “Metabolite_Detected”.

Take `CCCCCCCCCCCC(=O)Oc1ccc(COP(=O)(OCc2ccc(OC(=O)OCCCCCC)cc2)OP(=O)(O)OP(=O)(O)OC[C@@H]2C=C[C@H](n3cc(C)c(=O)[nH]c3=O)O2)cc1.N.N` (stereo partly drawn): the results for the EC50 in [2], in series [6] and in series [7] were 0.21 µM, 0.3 µM and 0.07 µM, respectively. For the same compound, the selectivity ratio in [3] worked out at 137. Also, the CC50 in [4] came to 41 µM. Moreover, the values for the half-life in [5] and in series [9] were 2.5 h and 95 h, respectively. Besides, the Drug metabolism result in series [11] and in [8] was “Metabolite_Detected” in each case.

Turning to `CCCCCCCCCCCCCCCCOC(=O)Oc1ccc(COP(=O)(OCc2ccc(OC(=O)CC)cc2)OP(=O)(O)OP(=O)(O)OC[C@@H]2C=C[C@H](n3cc(C)c(=O)[nH]c3=O)O2)cc1.N.N` (stereo partly drawn), the half-life in [1] was 4.7 h; in [5] it was 1.9 h; in [9], 83 h. Besides, the EC50 in [2] amounted to 0.11 µM. Besides, the selectivity ratio in series [3] amounted to 1260. Also, the CC50 in series [4] came out at 34 µM. Moreover, the Drug metabolism result in series [12] was “Metabolite_Detected”; in series [13], “Metabolite_Notdetected”; in series [14] it was “Metabolite_Detected”; in series [15], “Metabolite_Detected”; in [8], “Metabolite_Detected”; in [16] it was “Metabolite_Detected”. Besides, the Drug metabolism entry in series [17] was “Metabolite_Notdetected”.

For `CCCCCCCCCCCCOC(=O)Oc1ccc(COP(=O)(OCc2ccc(OC(=O)CCCC)cc2)OP(=O)(O)OP(=O)(O)OC[C@@H]2C=C[C@H](n3cc(C)c(=O)[nH]c3=O)O2)cc1.N.N` (stereo partly drawn), the half-life in series [1] was 0.17 h; in series [5] it was 1.2 h; in series [9] it was 87 h. In addition, the figures for the EC50 in [2], in [6] and in series [7] were 0.073 µM, 0.04 µM and 0.017 µM, respectively. In series [3], the selectivity ratio is 675. In [4], the CC50 was found to be 27 µM. For the same compound, the Drug metabolism entry in [8] is listed as “Metabolite_Detected”.
